Screening results deposited in PubChem BioAssay by several laboratories.
Compounds with a hit are over-represented: about 2.7% of the library has one in this group of screens.
sdo1 growth: sdo1-depleted yeast growth rescue; AID 817; 140,000 tested, 0.21% active; S. cerevisiae sdo1-depleted JHY4D growth rescue, OD600 30 h; active compounds read high; pdr5 snq2 efflux-pump mutant strain; z-score at 10 µM;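 active = z-score above 3 at both the 24 hr and the 30 hr optical density reads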;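 also: z-score against mean and SD of all compound wells on the same plate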
Yeast lifespan up: yeast lifespan extension; S. cerevisiae growth with nicotinamide, OD615; deaD strain in restrictive glucose medium; inhibition of the nicotinamide effect, % at 10 µM; 130,000 tested, 0.68% active; AID 775;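 active = inhibition above a set limit, placed 3 SD over the median of all compounds, cut at about 26% in these data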;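 also: 0% = nicotinamide-treated wells and 100% = cells grown without nicotinamide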
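assay system = DeaD-strain S. cerevisiae | buffer or medium = restrictive glucose medium | reagent = 1.5 mM nicotinamide | compound = 10 µM single point, 0.25% DMSO | incubation = 48 h compound exposure at 30 °C, humidified | signal = OD615 measurement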
RAM inhibit: yeast RAM network inhibition | S. cerevisiae dse1pr::URA3 reporter, 5-FOA growth OD615, 2 d; analog-sensitive cbk1-as2 kinase mutant strain | inhibition, % at 50 µM | 190,000 tested, 1.8% active;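 active = inhibition above a set limit, 3 SD over mean compound inhibition, cut at about 8.4% in these data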;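 also: 0% = DMSO-only wells with no growth and 100% = 10 µM 1-NA-PP1 full growth; inhibition rescues growth on 5-FOA so higher OD means more RAM inhibition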
BB579 growth dn: yeast BB579 growth reduction in restrictive medium; AID 804; S. cerevisiae BB579 growth, OD615, 48 h; inhibition, % at 10 µM; 140,000 tested, 0.51% active;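 active = inhibition above a set limit, 3 SD over the mean compound inhibition, cut at about 44% in these data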
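Material: Saccharomyces cerevisiae DeaD strain BB579, replicative lifespan model yeast; buffer or medium: CSMM-D restrictive synthetic medium containing dextrose (glucose); compound: 10 µM single dose, DMSO 0.25%; timing: 48 h compound exposure at 30 °C after 4 h preincubation; signal: turbidity as optical density at 615 nm; benchmarks: positive control amphotericin B 10 µg/mL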
* marks the source's active call; other numbers are inactive results; . = no result shown.

SMILES	sdo1 growth	Yeast lifespan up	RAM inhibit	BB579 growth dn
COc1ccc(-c2c(C)nn(-c3ccccc3)c2N)cc1OC	-0.09	.	1	-12
Cc1ccc(C(=O)Cn2nnc(-c3ccccc3-n3cnnn3)n2)cc1	0.25	-10	2	-32
Cc1nc2ccccn2c1C(=O)NN=C1C2CC3CC(C2)CC1C3	0.63	38*	1	-26
COc1ccccc1NC(CC(=O)c1ccccc1)C(=O)OCC(=O)c1ccc(F)cc1 (stereo not drawn)	-0.91	0	11*	-31
CCOC(=O)Nc1cccc(OCC(=O)Nc2ccccc2OCC)c1	-0.39	-14	9.6*	-70
CCCc1cc(C(=O)Cc2ccc(F)cc2)c(O)cc1O	-3.2	-23	-2	92*
O=C(N[C@@H](Cc1c[nH]c2ccccc12)C(=O)O)c1ccc(Cl)cc1	.	.	8.9*	.
O=C(CN1CCN(c2ncccn2)CC1)N1CCc2ccccc21	1.5	-3	0	-38
CCSc1nc(N2CCCCC2)c2c(c1C#N)CCCC2	-0.23	-6	3	-39
C/C=C/c1ccc(OCCCCOc2ccc(OC)cc2)c(OC)c1	-0.59	-5	10*	-44
Oc1c(C(Nc2ccccn2)c2cccnc2)cc(Cl)c2cccnc12 (stereo not drawn)	-0.84	28*	1	-8
Cc1nc(-c2ccccc2)sc1C(=O)/C=C/c1ccc(Cl)cc1	-1.8	1	5	-64
Cc1cc2c(cc1C)CSC(c1ccccc1OC(=O)C(C)(C)C)SC2	-0.55	-3	5	-28
C/C(=N\NC(=O)c1ccccc1O)c1c(O)cc(C)oc1=O	0.55	62	-1	-22
COCCNc1nnc(SCC(=O)c2ccc3c(c2)OCO3)s1	0.47	-5	3	19
O=c1[nH]c2ccccc2n1C1CCCCC1	-0.13	-6	0	-18
C/C(=N\NC(=S)NC1CCCCC1)c1cccs1	.	.	3	.
c1ccc(-c2nnc(-c3ccccn3)nc2NC2CCCCC2)cc1	-1.6	-18	-1	94*
COc1cccc(C(=O)/C=C/Nc2ccc(S(=O)(=O)Nc3onc(C)c3C)cc2)c1	1.1	3	8.9*	-50
O=C(CN1CCN(C(=O)c2ccco2)CC1)Nc1ccccc1-c1ccccc1	-0.56	-18	-1	-24
CCOC(=O)c1ccc(NC(=O)CN2C(=O)C(CC)SC(CC)C2=O)cc1 (stereo not drawn)	-0.5	5	9.6*	-22
O=C(/C=C/c1ccc2c(c1)OCO2)NCCSCc1cccc(Cl)c1	-1.1	-12	9.0*	-19
C=CCSc1nc2sc3c(c2c(=O)n1CC)CCc1ccccc1-3	-1.1	-3	9.2*	-30
Cc1ccc(CSCC(=O)NCc2ccc(F)cc2)cc1	.	.	1	.
COC(C(=O)NC1CCCCCCC1)c1ccccc1 (stereo not drawn)	1.1	5	1	-17
SMILES	sdo1 growth	Yeast lifespan up	RAM inhibit	BB579 growth dn
CC1CCCN(S(=O)(=O)c2ccc(C(=O)Nc3ccccc3-c3nc4ccccc4[nH]3)cc2)C1 (stereo not drawn)	-0.05	3	9.8*	-44
CCOc1ccc(NC(=S)N2CCc3cc(OC)c(OC)cc3C2COc2ccc3c(C)cc(=O)oc3c2)cc1 (stereo not drawn)	0.8	5	9.9*	-24
O=C(NCc1ccc2c(c1)OCO2)c1ccc(CSCc2ccccc2Cl)o1	-1.6	0	11*	-14
CC(C(=O)NCC1(c2ccccc2)CCCC1)N1CCOCC1 (stereo not drawn)	-0.4	-8	1	17
CC1(C)CC2c3cccc(C(=O)O)c3C(=O)N2c2c1ccc1ccccc21 (stereo not drawn)	-0.52	48*	3	-21
O=C(NCc1ccco1)c1cc(-c2ccccn2)nc2ccccc12	-0.12	5	3	-24
CCn1c(SCC(=O)Nc2sc3c(c2C#N)CCCC3)nnc1-c1ccncc1	0.79	.	11*	-40
CCCCN1C(=O)C(NC(C)=O)c2ccccc21 (stereo not drawn)	0.59	-13	0	-27
CCOC(=O)c1cc(CC)sc1/N=C/C1C(=O)CCCC1=O	.	.	0	.
c1ccc2c(c1)C(=Nn1cnnc1)c1ccccc1-2	1.1	-19	1	54*
CCc1ccc(NC(=S)N2CCCC(C(F)(F)F)C2)cc1 (stereo not drawn)	.	.	2	.
CCn1c(CSCc2ccccc2)n[nH]c1=S	.	.	0	.
CC(C)c1ccc(/C=N/NC(=O)c2cccc(Cl)c2)cc1	-0.31	-3	1	-44
Nc1nc(-c2ccc(Cl)cc2)c(N=Nc2ccc(S(=O)(=O)N3CCOCC3)cc2)s1	-0.52	5	9.3*	-8
COc1ccc(CNC(=O)Cn2nnc(-c3ccc(NC(=O)C4CCCCC4)cc3)n2)cc1	-0.98	-1	9.0*	-30
COc1ccc(CCN2C(=O)N(c3ccc(OC)cc3)C(=O)C2CC(=O)Nc2ccccc2)cc1 (stereo not drawn)	.	.	9.1*	.
O=C(c1c(F)c(F)c(F)c(F)c1F)N1CCN(c2cccc(C(F)(F)F)c2)CC1	-0.41	-4	5	-30
CC(=O)N1CCN(c2ccccc2NC(=O)COc2ccccc2C)CC1	.	.	2	.
O=C(Cc1ccc(F)cc1)Oc1ccc(C(=S)N2CCCC2)cc1	0.09	4	2	-32
C/C(=N/OC(=O)C1CC1)c1cc(-c2ccc(Cl)cc2)no1	.	.	4	.
CC1CCN(c2cc(=O)n(C3CCCCC3)c(=O)[nH]2)CC1	-0.1	-4	2	10
O=C(O)COc1ccc(=O)n(-c2ccccc2)n1	-1.2	-6	0	3
Cc1ccc(-n2nnnc2SCc2nnc(-c3ccccc3Br)o2)c(C)c1	-2	-6	11*	-28
COc1ccc(CNC(=O)C2CCCN(S(=O)(=O)c3c(C)nn(C)c3C)C2)cc1 (stereo not drawn)	0.57	-4	1	-13
COc1ccc(CN=C2NC(=O)CC(C(=O)Nc3ccc(Cl)cc3)S2)cc1 (stereo not drawn)	-0.11	-4	9.2*	-3
SMILES	sdo1 growth	Yeast lifespan up	RAM inhibit	BB579 growth dn
O=C(CCl)c1ccc(Cc2ncc(C(F)(F)F)cc2Cl)s1	-1.9	68*	1	-13
C/C(=N\NC(=O)c1cccc(Br)c1)c1ccc(Br)cc1	0.8	-7	4	-15
CCc1nc(SCC(=O)NCc2ccc(F)cc2)c2c(=O)n(C)c(=O)n(C)c2n1	-1.3	-7	1	2
COc1ccccc1CC(=O)NNS(=O)(=O)c1ccccc1[N+](=O)[O-]	.	.	0	.
Cc1cc(N2CCN(C(=O)c3ccco3)CC2)n2ncc(-c3ccccc3)c2n1	-3.2	-16	-1	98*
COc1ccc(/C=C/C(=O)Nc2cccc(S(=O)(=O)N3CCCC3)c2)cc1OC	.	.	8.5*	.
CC1=CC(=O)c2ccccc2C1=O	1.2	12	0	68*
CC(C)(C)n1nnnc1C(c1ccc(C(F)(F)F)cc1)N(Cc1ccccc1)Cc1ccco1 (stereo not drawn)	-0.15	-8	11*	-18
O=C(Oc1ccc(Cl)c2cccnc12)c1ccco1	-2.8	-18	0	96*
CCOC(=O)c1c(N)sc(C(=O)OC)c1C	.	.	-1	.
Cc1cc(OCC(=O)NC(C)C)cc(C)c1Br	1	-6	-1	-33
Cc1oc2c(C)c(O)ccc2c(=O)c1-c1nncn1-c1ccccc1	.	.	5	.
CCCCN(CCCC)c1ccc(C(=O)c2ccccc2C(=O)O)c(O)c1	1.3	34*	4	-41
Oc1ccc2ccccc2c1/C=N/c1nccs1	0.15	75*	1	-41
